Values after ≈ are worked out from the molar mass of the structure shown. Active and inactive are the calls of the source.
Columns and labels:
[1] = test system: Staphylococcus aureus; experiment: Induction of membrane depolarization in heterogeneous vancomycin-intermediate resistant Staphylococcus aureus ATCC 700698 at 16 ug/mL using DiSC3(5) dye by fluorimetric assay; format: functional, organism-based
[2] = test system: Staphylococcus aureus; experiment: Increase in membrane permeability in heterogeneous vancomycin-intermediate resistant Staphylococcus aureus ATCC 700698 at 16 ug/mL using SYTO9 staining by fluorimetric assay; format: functional, organism-based
[3] = test system: Staphylococcus aureus; experiment: Bactericidal activity against heterogeneous vancomycin-intermediate resistant Staphylococcus aureus ATCC 700698 at 16 ug/ml within 30 mins; format: functional, organism-based
Summary of the method: (§1)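 Short-duration time-kill of hVISA ATCC 700698 under conditions similar to the membrane assays, without polysorbate-80, with drug at 4, 8 or 16 μg/ml; viable counts as change in log CFU from time zero over 30 min. Bactericidal defined as ≥3 log CFU decrease; detection limit 200 CFU; three independent experiments.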

[4] = test system: Staphylococcus aureus; experiment: Antimicrobial activity against heterogeneous vancomycin-intermediate resistant Staphylococcus aureus ATCC 700698; format: functional
[5] = test system: Staphylococcus aureus; experiment: Induction of membrane depolarization in heterogeneous vancomycin-intermediate resistant Staphylococcus aureus ATCC 700698 using DiSC3(5) dye by fluorimetric assay; format: functional, organism-based
[6] = test system: Staphylococcus aureus; experiment: Increase in membrane permeability in heterogeneous vancomycin-intermediate resistant Staphylococcus aureus ATCC 700698 using SYTO9 staining by fluorimetric assay; format: functional, organism-based
[7] = test system: Staphylococcus aureus; experiment: Bactericidal activity against heterogeneous vancomycin-intermediate resistant Staphylococcus aureus ATCC 700698 assessed as reduction in bacterial count at 4 ug/ml within 30 mins; format: functional; summary of the method: as §1
[8] = test system: Staphylococcus aureus; experiment: Bactericidal activity against heterogeneous vancomycin-intermediate resistant Staphylococcus aureus ATCC 700698 assessed as reduction in bacterial count at 8 ug/ml within 30 mins; format: functional; summary of the method: as §1
[9] = test system: Staphylococcus aureus; experiment: Bactericidal activity against heterogeneous vancomycin-intermediate resistant Staphylococcus aureus ATCC 700698 assessed as reduction in bacterial count at 16 ug/ml within 30 mins; format: functional; summary of the method: as §1
[10] = test system: Staphylococcus aureus; experiment: Antimicrobial activity against vancomycin-intermediate resistant Staphylococcus aureus; format: functional
[11] = test system: Staphylococcus aureus; experiment: Antimicrobial activity against vancomycin-resistant Staphylococcus aureus; format: functional
[12] = test system: Enterococcus; experiment: Antimicrobial activity against vancomycin-resistant Enterococcus; format: functional
[13] = test system: Staphylococcus aureus; experiment: Antimicrobial activity against heterogeneous vancomycin-intermediate resistant Staphylococcus aureus; format: functional

Row | SMILES | Activity [1] | Activity [2] | Activity [3] | MIC [4] | Activity [5] | Activity [6] | log10cfu [7] | log10cfu [8] | log10cfu [9] | MIC [10] | MIC [11] | MIC [12] | MIC [13]
1 | CN[C@H](CC(C)C)C(=O)N[C@H]1C(=O)N[C@@H](CC(N)=O)C(=O)N[C@H]2C(=O)N[C@H]3C(=O)N[C@H](C(=O)N[C@H](C(=O)O)c4cc(O)cc(O)c4-c4cc3ccc4O)[C@H](O)c3ccc(c(Cl)c3)Oc3cc2cc(c3O[C@@H]2O[C@H](CO)[C@@H](O)[C@H](O)[C@H]2O[C@H]2C[C@](C)(N)[C@H](O)[C@H](C)O2)Oc2ccc(cc2Cl)[C@H]1O | inactive | inactive | inactive | – | – | – | – | – | – | – | – | – | –
2 | CN[C@H](CC(C)C)C(=O)N[C@H]1C(=O)N[C@@H](CC(N)=O)C(=O)N[C@H]2C(=O)N[C@H]3C(=O)N[C@H](C(=O)N[C@H](C(=O)O)c4cc(O)cc(O)c4-c4cc3ccc4O)[C@H](O[C@H]3C[C@](C)(N)[C@@H](O)[C@H](C)O3)c3ccc(c(Cl)c3)Oc3cc2cc(c3O[C@@H]2O[C@H](CO)[C@@H](O)[C@H](O)[C@H]2O[C@H]2C[C@](C)(N)[C@@H](O)[C@H](C)O2)Oc2ccc(cc2Cl)[C@H]1O [CHLOROEREMOMYCIN] | inactive | inactive | inactive | 1 µg/mL (≈ 0.628 µM) | – | – | – | – | – | – | – | – | –
3 | CN[C@H](CC(C)C)C(=O)N[C@H]1C(=O)N[C@@H](CC(N)=O)C(=O)N[C@H]2C(=O)N[C@H]3C(=O)N[C@H](C(=O)N[C@H](C(=O)O)c4cc(O)cc(O)c4-c4cc3ccc4O)[C@H](O[C@H]3C[C@](C)(N)[C@@H](O)[C@H](C)O3)c3ccc(c(Cl)c3)Oc3cc2cc(c3O[C@@H]2O[C@H](CO)[C@@H](O)[C@H](O)[C@H]2O[C@H]2C[C@](C)(NCc3ccc(-c4ccc(Cl)cc4)cc3)[C@@H](O)[C@H](C)O2)Oc2ccc(cc2Cl)[C@H]1O [ORITAVANCIN] | – | – | – | 1 µg/mL (≈ 0.558 µM) | Dose-dependent effect | Dose-dependent effect | >=3 | >=3 | >=3 | 0.25 µg/mL (≈ 0.139 µM) | 0.25 µg/mL (≈ 0.139 µM) | 0.25 µg/mL (≈ 0.139 µM) | 0.25 µg/mL (≈ 0.139 µM)

From ChEMBL document CHEMBL1687810, “Oritavancin disrupts membrane integrity of Staphylococcus aureus and vancomycin-resistant enterococci to effect rapid bacterial killing” (2010)
